Data on 31 molecules can be found in ChEMBL document CHEMBL1138409, “Diaryl substituted pyrazoles as potent CCR2 receptor antagonists” (Bioorg Med Chem Lett, 2007).

The target of data set [1] is T1, C-C chemokine receptor type 2 (Homo sapiens, UniProt P41597). The data set is described as follows: Displacement of 125I-hMCP1 from CCR2 expressed in human peripheral blood monocytes after 60 mins. The data set is classed as cell-based. In outline:
(§1)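 Primary human blood monocytes, which express CCR2 endogenously, were incubated with 125I-hMCP-1 (2200 Ci/mmol) and the unlabeled compound. Incubation was 60 min at room temperature in 50 mM Hepes, 5 mM MgCl2 and 1 mM CaCl2, pH 7.4. Bound label was collected by filtration through PEI-presoaked GF/B filters and washed with 25 mM Hepes pH 7.5 containing 500 mM NaCl. Filters were then dried and counted by scintillation. Values are the mean of at least two experiments.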
Target sequence in this assay (P41597 whole entry): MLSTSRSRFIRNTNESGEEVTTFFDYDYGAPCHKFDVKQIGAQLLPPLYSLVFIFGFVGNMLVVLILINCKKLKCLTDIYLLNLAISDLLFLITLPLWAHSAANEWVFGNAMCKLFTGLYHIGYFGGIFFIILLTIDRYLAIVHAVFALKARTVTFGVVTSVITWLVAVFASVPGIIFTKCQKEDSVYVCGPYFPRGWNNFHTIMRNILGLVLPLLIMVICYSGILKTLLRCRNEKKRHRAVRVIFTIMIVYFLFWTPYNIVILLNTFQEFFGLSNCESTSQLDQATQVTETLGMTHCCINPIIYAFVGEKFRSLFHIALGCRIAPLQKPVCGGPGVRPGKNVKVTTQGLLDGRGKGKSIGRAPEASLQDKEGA

The target of data set [2] is T1, C-C chemokine receptor type 2. The data set is described as follows: Displacement of 125I-hMCP1 from CCR2 expressed in human peripheral blood monocytes at 10 uM after 60 mins. The data set is classed as cell-based.
Target sequence in this assay (P41597 whole entry, looked up): as the sequence (P41597 whole entry) above
For data set [3] the target is unchanged. Kind of data set: Antagonist activity against human CCR2 receptor assessed as inhibition of MCP1-induced migration of human peripheral blood monocytes at 300 nM. The data set is classed as functional. Details: scale not given: the % may be the effect or the level left.
Target sequence in this assay (P41597 whole entry, looked up): as the sequence (P41597 whole entry) above
For data set [4] the target is unchanged. Kind of data set: Displacement of 125I-hMCP1 from CCR2 expressed in human peripheral blood monocytes less than 10 uM after 60 mins. The data set is classed as cell-based. The method, boiled down:
as §1
Target sequence in this assay (P41597 whole entry): as above

Data set [5] can be described thus: Volume of distribution in Sprague-Dawley rat. The following applies: in vivo. The data set is classed as ADME, organism-based.
Data set [6] can be described thus: Half life in Sprague-Dawley rat. The following applies: in vivo. The data set is classed as ADME, organism-based.
Data set [7] has as its target C-C chemokine receptor type 5 (Homo sapiens, UniProt P51681). Kind of data set: Inhibition of CCR5.
Data set [8] is described as follows: Clearance in Sprague-Dawley rat at 1 mg/kg, iv and 2 mg/kg, po. The data set is classed as ADME, organism-based. Particulars: in vivo.
Data set [9] can be described thus: Oral bioavailability in Sprague-Dawley rat at 2 mg/kg. The data set is classed as ADME, organism-based. The following applies: in vivo.
Data set [10] deals with T1, C-C chemokine receptor type 2. The data set is described as follows: Displacement of 125I-hMCP1 from CCR2 expressed in human peripheral blood monocytes at 1 uM after 60 mins. The data set is classed as cell-based. (Loss of bound radioactivity is the signal in a displacement assay; it reports binding, not function.)
Target sequence in this assay (P41597 whole entry, looked up): as the sequence (P41597 whole entry) above

SMILES strings stand for the structures. The source made the active and inactive calls. The calls are words filed in the database; no cut-off is given here.

C-C chemokine receptor type 5, sequence (P51681 whole entry): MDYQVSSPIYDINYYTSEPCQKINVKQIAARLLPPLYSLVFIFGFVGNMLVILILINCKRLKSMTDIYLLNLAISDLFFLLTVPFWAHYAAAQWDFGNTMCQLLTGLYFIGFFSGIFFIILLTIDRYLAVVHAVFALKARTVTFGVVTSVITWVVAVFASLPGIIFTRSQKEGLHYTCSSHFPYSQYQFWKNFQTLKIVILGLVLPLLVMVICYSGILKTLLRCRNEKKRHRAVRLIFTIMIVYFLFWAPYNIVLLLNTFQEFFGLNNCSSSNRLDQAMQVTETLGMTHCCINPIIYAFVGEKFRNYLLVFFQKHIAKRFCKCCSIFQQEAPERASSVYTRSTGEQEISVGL

Broadly, the IC50 is the point on the concentration scale where inhibition reaches its midpoint. The molecule `O=C(CCCc1cc(-c2cc(Cl)cc(Cl)c2)nn1-c1ccc2ccccc2c1)NCCCc1ccc2c(n1)NCCC2` returned an IC50 in data set [1] of 9330 nM.

Molecule `CCN(CC)CCCC(C)NC(=O)CCCc1cc(-c2cc(Cl)cc(Cl)c2)nn1-c1ccccc1` (centres undefined) displayed an Activity in data set [2] of 69%.

`CCN(CC)CCCC(C)NC(=O)CCOc1cc(-c2cc(Cl)cc(Cl)c2)nn1-c1ccc2ccccc2c1` (centres undefined) showed an IC50 in data set [1] of 66 nM.

`CCN(CC)CCCC(C)NC(=O)CCCc1cc(-c2ccccc2Cl)nn1-c1ccc2ccccc2c1` (centres undefined) displayed an Activity in data set [2] of 69%.

Take `CCN(CC)CCCC(C)NC(=O)CCNc1cc(-c2cc(Cl)cc(Cl)c2)nn1-c1ccc2ccccc2c1` (centres undefined): the IC50 in data set [1] is 30 nM.

Take `COC(=O)[C@H](Cc1c[nH]cn1)NC(=O)CCCc1cc(-c2cc(Cl)cc(Cl)c2)nn1-c1ccc2ccccc2c1`: the IC50 in data set [1] worked out at 2840 nM.

Regarding `CCN(CC)CCCC(C)NC(=O)CCCc1cc(-c2ccc(Cl)cc2)nn1-c1ccc2ccccc2c1` (centres undefined), in data set [3], the outcome was inactive. The IC50 in [1] was 442 nM.

As to `COC(=O)[C@H](CCCNC(=N)N)NC(=O)c1cccc(-c2cc(-c3cc(Cl)cc(Cl)c3)nn2-c2ccc3ccccc3c2)c1`, the 50% inhibitory concentration (IC50) entry in data set [4] is reported as “Not Active”.

In turn, `CCCC(CCCN(CC)CC)NC(=O)CCOc1cc(-c2cc(Cl)cc(Cl)c2)nn1-c1ccc2ccccc2c1` (centres undefined) registered an IC50 in [1] of 44 nM.

Take `CCN(CC)CCCC(C)NC(=O)CCCc1cc(-c2cc(C(F)(F)F)cc(C(F)(F)F)c2)nn1-c1ccc2ccccc2c1` (centres undefined): the IC50 in data set [1] worked out at 634 nM.

In turn, `COC(=O)[C@H](CCCNC(=N)N)NC(=O)CCOc1cc(-c2cc(Cl)cc(Cl)c2)nn1-c1ccc2ccccc2c1` had an IC50 in [1] of 62 nM.

As a reminder, the Vd is the apparent volume that relates the amount in the body to the concentration in plasma or blood. The half-life is how long it takes for the measured level to halve. By bioavailability is commonly meant dose-corrected exposure relative to a reference, in per cent. In turn, `CCN(CC)CCCC(C)NC(=O)CCCc1cc(-c2cc(Cl)cc(Cl)c2)nn1-c1ccc2ccccc2c1` (centres undefined) showed a Vd in [5] of 13 L/kg. This molecule had a half-life in [6] of 6.52 h. Further, the results for the IC50 in [7] and in data set [1] were 220 nM and 108 nM, respectively. The molecule also returned a clearance in data set [8] of 28.1 mL/min/kg. In data set [9], this molecule yielded a bioavailability of 5%.

For the molecule `CCCCC(CCCN(CC)CC)NC(=O)CCOc1cc(-c2cc(Cl)cc(Cl)c2)nn1-c1ccc2ccccc2c1` (centres undefined), the Activity in data set [10] was 52%.

In turn, `O=C(CCCc1cc(-c2cc(Cl)cc(Cl)c2)nn1-c1ccc2ccccc2c1)NCCCc1ccncc1` returned an IC50 in [1] of 1120 nM.

In turn, `COC(=O)[C@H](CCCNC(=N)N)NC(=O)CCNc1cc(-c2cc(Cl)cc(Cl)c2)nn1-c1ccc2ccccc2c1` came in with an IC50 in [1] of 43 nM.

Consider `CCN(CC)CCCC(NC(=O)CCOc1cc(-c2cc(Cl)cc(Cl)c2)nn1-c1ccc2ccccc2c1)C(C)C` (centres undefined), for which the IC50 in data set [7] turned out to be 1610 nM; in [1], 6 nM.

For the molecule `COC(=O)[C@H](CCCNC(=N)N)NC(=O)CC(=O)Nc1cc(-c2cc(Cl)cc(Cl)c2)nn1-c1ccc2ccccc2c1`, the IC50 entry in data set [4] is “Not Active”.

The molecule `CCC(CCCN(CC)CC)NC(=O)CCOc1cc(-c2cc(Cl)cc(Cl)c2)nn1-c1ccc2ccccc2c1` (centres undefined) returned an IC50 in [1] of 9 nM.

In the case of `CCN(CC)CCCC(C)NC(=O)CCCc1cc(-c2cccc(Cl)c2)nn1-c1ccc2ccccc2c1` (centres undefined), the Activity in data set [3] was found to be 57%. The IC50 in data set [1] came to 168 nM.

`COC(=O)[C@H](CCCNC(=N)N)NC(=O)CCCOc1cc(-c2cc(Cl)cc(Cl)c2)nn1-c1ccc2ccccc2c1` showed a half-maximal inhibitory concentration (IC50) in [1] of 7600 nM.

In data set [1], `CCN(CC)CCCC(CC(C)C)NC(=O)CCOc1cc(-c2cc(Cl)cc(Cl)c2)nn1-c1ccc2ccccc2c1` (centres undefined) registered an IC50 of 74 nM.

With `CCN(CC)CCCC(C)NC(=O)CCCc1cc(-c2cccc(F)c2)nn1-c1ccc2ccccc2c1` (centres undefined), in data set [1], the 50% inhibitory concentration (IC50) was 522 nM.

Turning to `CCN(CC)CCCC(C)NC(=O)CCCc1cc(-c2cccc(OC)c2)nn1-c1ccc2ccccc2c1` (centres undefined), in data set [1], the IC50 was 2390 nM.

The molecule `CCN(CC)CCCC(C)NC(=O)CCCc1cc(-c2cc(Cl)cc(Cl)c2)nn1-c1cc(C(F)(F)F)cc(C(F)(F)F)c1` (centres undefined) displayed an IC50 in [1] of 6470 nM.

In data set [1], `CCN(CC)CCCCNC(=O)CCCc1cc(-c2cc(Cl)cc(Cl)c2)nn1-c1ccc2ccccc2c1` showed an IC50 of 1230 nM.

In turn, `CCN(CC)CCCC(C)NC(=O)CCCc1cc(-c2cccc(C(F)(F)F)c2)nn1-c1ccc2ccccc2c1` (centres undefined) displayed an IC50 in data set [1] of 207 nM.

In the case of `COC(=O)[C@H](CCCNC(=N)N)NCCCCc1cc(-c2cc(Cl)cc(Cl)c2)nn1-c1ccc2ccccc2c1`, the half-maximal inhibitory concentration (IC50) entry in [4] was “Not Active”.

As for `COC(=O)[C@H](CCCNC(=N)N)NC(=O)CCCc1cc(-c2cc(Cl)cc(Cl)c2)nn1-c1ccc2ccccc2c1`, the Vd in data set [5] is 0.98 L/kg. The half-life in [6] was 2.49 h. Further, the IC50 in [7] turned out to be 63 nM; in data set [1] it was 221 nM. The same molecule returned a clearance in data set [8] of 8.3 mL/min/kg. The bioavailability in data set [9] was found to be 0%.

For `COC(=O)[C@H](CCCN=C(N)N)NC(=O)CCc1cc(-c2cc(Cl)cc(Cl)c2)nn1-c1ccc2ccccc2c1`, in data set [1], the IC50 is 4740 nM.

`CN(C)CCCCNC(=O)CCCc1cc(-c2cc(Cl)cc(Cl)c2)nn1-c1ccc2ccccc2c1`: the IC50 in data set [1] turned out to be 1800 nM.

With `CCC(C)CC(CCCN(CC)CC)NC(=O)CCOc1cc(-c2cc(Cl)cc(Cl)c2)nn1-c1ccc2ccccc2c1` (centres undefined), in data set [1], the IC50 came out at 107 nM.
